Published values of several laboratories.
Each line is one published result; the experiments were not run side by side.
Observed: cell growth or viability

CCn1c2ccccc2c2cc(C3CC(c4cc5ccccc5oc4=O)=NN3C(N)=O)ccc21 (stereo not drawn) — IC50 (NRK-52E; MTT; 24 h): 28400 nM
CC1=C(O)C(=O)C=C2C1=CC=C1[C@@]2(C)CC[C@@]2(C)[C@@H]3C[C@](C)(C(=O)OCCCN4C(=O)C5C=CC=CC5C4=O)CC[C@]3(C)CC[C@]12C (stereo partly drawn) — IC50 (Bel-7402; MTT; 48 h): 830 nM
Cc1ccc2c(c1)c(C(c1ccc(/C=C/C(=O)O)s1)c1cn(C(C)C)c3ccc(C)cc13)cn2C(C)C — IC50 (KG-1; 48 h): > 5000 nM
CC1=C(O)C(=O)C=C2C1=CC=C1[C@@]2(C)CC[C@@]2(C)[C@@H]3C[C@](C)(C(=O)OCCO)CC[C@]3(C)CC[C@]12C — IC50 (Bel-7402; MTT; 48 h): 680 nM
COc1cc(Nc2nccc(-c3cnn4nc(OC)ccc34)n2)cc(C(F)(F)F)c1 — IC50 (NCI-H1573; ATP luminescence): 630 nM
CCn1c2ccccc2c2cc(C3CC(c4cc5c(ccc6ccccc65)oc4=O)=NN3c3cccc(Cl)c3)ccc21 (stereo not drawn) — IC50 (NRK-52E; MTT; 24 h): 57100 nM
CCCON(Cc1ccc(C(=O)NO)cc1)C(=O)Nc1ccc(N(C)C)cc1 — IC50 (MOLM-13; ATP luminescence; 72 h): 7190 nM
CC(C)C[C@H](NC(=O)[C@H](Cc1ccccc1)NC(=O)c1cnccn1)B(O)O — IC50 (NCI-H1573; ATP luminescence): 29 nM
Nc1ncc(-c2cnn(C3CCNCC3)c2)cc1-c1nnc(CC2CC2)o1 — IC50 (MOLM-13; trypan blue; 72 h): 184 nM
C[C@@H](Oc1cc(-c2cnn(C3CCNCC3)c2)cnc1N)c1c(Cl)ccc(F)c1Cl — IC50 (Rh18; 72 h): 550 nM
CC1=C(O)C(=O)C=C2C1=CC=C1[C@@]2(C)CC[C@@]2(C)[C@@H]3C[C@](C)(C(=O)OCCCCCCCO)CC[C@]3(C)CC[C@]12C — IC50 (Bel-7402; MTT; 48 h): 740 nM
CC(C)[C@H](N)C(=O)N1CCC[C@H]1B(O)O — IC50 (MOLM-13; ATP luminescence; 48 h): 120 nM
Cc1ccc2[nH]cc(C(c3ccc(/C=C/C(=O)O)s3)c3c[nH]c4ccc(C)cc34)c2c1 — IC50 (KG-1; 48 h): > 5000 nM
CCn1c2ccccc2c2cc(/C=C/C(=O)c3cc4ccccc4oc3=O)ccc21 — IC50 (NRK-52E; MTT; 24 h): 94600 nM
O=C(O)/C=C/c1ccc(C(c2c[nH]c3ccccc23)c2c[nH]c3ccccc23)s1 — IC50 (KG-1; 48 h): > 20000 nM
COc1cc2nccc(Oc3ccc(NC(=O)C4(C(=O)Nc5ccc(F)cc5)CC4)cc3)c2cc1OC — IC50 (Rh18; 72 h): 5750 nM
O=C(O)C(c1c[nH]c2ccccc12)c1c[nH]c2ccccc12 — IC50 (KG-1; 48 h): > 20000 nM
CC1=C(O)C(=O)C=C2C1=CC=C1[C@@]2(C)CC[C@@]2(C)[C@@H]3C[C@](C)(C(=O)OCCCCCCO)CC[C@]3(C)CC[C@]12C — IC50 (Bel-7402; MTT; 48 h): 1220 nM
COC(=O)N[C@@H](C)CNc1nccc(-c2cn(C(C)C)nc2-c2cc(Cl)cc(NS(C)(=O)=O)c2F)n1 — IC50 (Malme-3M): 3.9 nM
CCn1c2ccccc2c2cc(C3CC(c4cc5ccccc5oc4=O)=NN3C(C)=O)ccc21 (stereo not drawn) — IC50 (NRK-52E; MTT; 24 h): 116000 nM
COc1cc(-c2ncn(/C=C\C(=O)OC(C)C)n2)cc(C(F)(F)F)c1 — IC50 (KG-1; 72 h): 165 nM
CCn1c2ccccc2c2cc(C3CC(c4cc5ccccc5oc4=O)=NN3c3ccccc3)ccc21 (stereo not drawn) — IC50 (NRK-52E; MTT; 24 h): 103000 nM
Cn1cc(C(c2cccc(/C=C/C(=O)O)c2)c2cn(C)c3ccccc23)c2ccccc21 — IC50 (KG-1; 48 h): > 20000 nM
CCn1c2ccccc2c2cc(C3CC(c4cc5c(ccc6ccccc65)oc4=O)=NN3c3ccc(C)cc3)ccc21 (stereo not drawn) — IC50 (NRK-52E; MTT; 24 h): 79900 nM
CC1=C(O)C(=O)C=C2C1=CC=C1[C@@]2(C)CC[C@@]2(C)[C@@H]3C[C@](C)(C(=O)OCCCBr)CC[C@]3(C)CC[C@]12C — IC50 (Bel-7402; MTT; 48 h): 720 nM
FC(F)(F)c1ccc(C(c2c[nH]c3ccccc23)c2c[nH]c3ccccc23)cc1 — IC50 (KG-1; 48 h): 15000 nM
CCn1c2ccccc2c2cc(/C=C/C(=O)c3cc4c(ccc5ccccc54)oc3=O)ccc21 — IC50 (NRK-52E; MTT; 24 h): 82700 nM
CC1=C(O)C(=O)C=C2C1=CC=C1[C@@]2(C)CC[C@@]2(C)[C@@H]3C[C@](C)(C(=O)OCCCCCO)CC[C@]3(C)CC[C@]12C — IC50 (Bel-7402; MTT; 48 h): 590 nM
COc1cc2c(Oc3ccc(NC(=O)C4(C(=O)Nc5ccc(F)cc5)CC4)cc3F)ccnc2cc1OCCCN1CCOCC1 — IC50 (Rh18; 72 h): 310 nM
CCn1c2ccccc2c2cc(C3CC(c4cc5cccc(OC)c5oc4=O)=NN3C(C)=O)ccc21 (stereo not drawn) — IC50 (NRK-52E; MTT; 24 h): 97900 nM
